Rev-erbA mod: modulates human Rev-erb alpha binding to DNA; activity, % at 10 µM; AID 1259318; P20393; Rev-erbα–FITC-DNA binding, fluorescence polarization, 90 min; hit rate 0.79% among 370,000;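 active means activity above about 14%, limit read from the data; passing the limit was not always enough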;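 further: 0% = DMSO wells with 35 nM protein and 100% = DMSO wells with 750 nM protein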
PG9 binder: binds the HIV-1 gp120 antibody PG9; inhibition, % at 6.7 µM; hit rate 0.43% among 360,000; TR-FRET gp120-PG9 antibody binding; in the data active means inhibition above about 8.5%
NR2E3 ag-1: activates human NR2E3 receptor. Q9Y5X4. CHO-S Gal4-NCOR/VP16-NR2E3 two-hybrid, luciferase. inhibition of corepressor binding, % at 3.98 µM. hit rate 0.35% among 360,000;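 active means inhibition above the mean of all tested compounds plus 3 SD, cut at about 70% in these data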;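 further: 0% = DMSO with NR2E3 transfected cells and 100% = cells lacking NR2E3 construct; higher means lower luciferase signal from less NR2E3 corepressor binding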
Target sequence (Q9Y5X4 whole entry, looked up, the tested form may be a part): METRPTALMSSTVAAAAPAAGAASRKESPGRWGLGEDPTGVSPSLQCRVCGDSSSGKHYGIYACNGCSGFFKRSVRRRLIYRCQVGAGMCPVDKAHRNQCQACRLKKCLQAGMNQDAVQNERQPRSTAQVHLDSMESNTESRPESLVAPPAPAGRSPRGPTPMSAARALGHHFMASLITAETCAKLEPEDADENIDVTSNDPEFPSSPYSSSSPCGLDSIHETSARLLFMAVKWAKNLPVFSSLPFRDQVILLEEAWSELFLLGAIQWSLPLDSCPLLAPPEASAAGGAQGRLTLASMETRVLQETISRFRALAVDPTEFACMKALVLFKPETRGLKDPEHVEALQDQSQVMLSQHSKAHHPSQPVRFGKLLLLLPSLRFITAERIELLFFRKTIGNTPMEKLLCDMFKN
NR2E3 ag-2: agonists of human nuclear receptor NR2E3 | GST-NR2E3/biotin-RetCOR TR-FRET, 1536-well | Q9Y5X4 | inhibition of corepressor binding, % at 4.78 µM | hit rate 0.12% among 320,000;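 active means percent inhibition above the cutoff of mean plus 3 SD of all tested compounds, set per screening campaign, cut at about 20% in these data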;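 further: 0% = DMSO wells and 100% = biotin wells as full block of FRET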
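System: GST-tagged NR2E3 plus biotinylated RetCOR corepressor; Buffer or medium: pH 7.5 Tris-based buffer; Probe or stimulus: RetCOR corepressor, biotinylated, 7 nM; Doses: compound at 4.8 µM, single dose; Schedule: 5 h incubation at 4 °C; Technique: time-resolved FRET; Evaluation: percent inhibition of TR-FRET ratio; Replication: one well per compound, singlicate testing.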
MT1-MMP act inh: MT1-MMP (human) activation inhibition; P50281; HT1080 RFP-PRO-GFP cells, GFP/RFP ratio fluorescence, overnight; percent of plate control window, DMSO zero; GFP/RFP ratio change, % at 20 µM; hit rate 0.061% among 360,000;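 active means GFP/RFP ratio change of at least 30% with cell ATP level not reduced by more than half and red fluorescence within 50% of control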
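Assay system: HT1080 RFP-PRO-GFP cells | Dosing: 20 µM single dose, 1% DMSO | Incubation: Cells overnight before dosing, compound overnight, 37 °C, 5% CO2 | Evaluation: GFP/RFP fluorescence ratio | Control set: DMSO-only wells and HT1080 RFP-L50D-GFP cell wells as references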
SKN-1 block: inhibitors of C. elegans SKN-1 | C. elegans VP596 Pgst-4::GFP/RFP ratio, acrylamide-induced, 24 h | inhibition, % at 21.8 µM | hit rate 0.49% among 360,000;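 active means interference check ratio from 0.5 to 1.5 plus GFP to RFP signal ratio inhibition reaching or exceeding a fixed threshold, cut at about 30% in these data, passing the limit was not always enough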
Active calls of the source: *; . = not tested or not shown; ! = repeats disagree. A selection: hits, their analogues and other compounds. The true share with any hit is near 1.9%.

SMILES	Rev-erbA mod	PG9 binder	NR2E3 ag-1	NR2E3 ag-2	MT1-MMP act inh	SKN-1 block
c1ccc2c(c1)OCCc1c-2[nH]c2ccccc12	1	-1	-45	2	-2	52*
Cc1cc(C)c2cc(C#N)c(N3CCCC3)nc2c1	-1	1	-13	-1	-3	48*
COc1ccc(/C(O)=C2/C(=O)C(=O)N(CCN(C)C)C2c2ccccc2)cc1Cl (stereo not given)	-3	8.7*	-21	8	1	-1
CN(Cc1ccccc1)C(=O)c1ccc(Nc2nc(C(N)Cc3ccc(C(F)(F)F)cc3)cs2)nc1 (stereo not given)	4	0	25	.	-9	-6
S=C(Nc1ccccc1)Nc1nc2ccccc2n1CCOc1ccccc1	2	1	2	0	9	41*
FC(F)(F)c1ccccc1Cn1ccc2ccc(-c3ccc4ccn(Cc5ccccc5C(F)(F)F)c4c3)cc21	6	.	.	.	.	.
CCSc1nnc(-c2ccc(Cl)cc2Cl)o1	0	0	-92	1	-3	67*
COc1cccc(N2CCN(CC(=O)NCc3ccco3)CC2)c1	5	.	.	.	.	.
COCOCCn1cc(CN2CCS(=O)(=O)N(Cc3ccc(-c4cccc(N(C)C)c4)cc3)C(C(C)C)C2=O)nn1 (stereo not given)	-4	1	-2	.	3	36*
Nc1cccc2c1C(=O)c1ccc(Cl)cc1C2=O	0	-4	-66	.	11	46*
COC(=O)[C@]12CCCCC=C1N(Cc1cccc3ccccc13)C(=O)[C@H](CC(=O)NCc1cccc3ccccc13)C2	-5	1	-17	.	-4	-4
O=C(NC(c1ccc(-c2ccccc2)cc1)c1cnccn1)C1CCN(Cc2cccs2)CC1 (stereo not given)	-3	-1	18	.	3	46*
CSc1n[nH]c(-c2cccs2)n1	-1	0	.	.	.	.
Cc1cc(N2CCOCC2)nc2ccc(NC(=O)C3CCC(C)CC3)cc12 (stereo not given)	-2	8	7	0	10	35*
COc1ccc(-c2c(C(=O)c3ccc(Br)cc3)[nH]c(N)c2C(=O)NCCc2c[nH]c3ccccc23)cc1OC	-2	1	.	.	.	.
CCOC(=O)[C@]12CCCC=C1N(Cc1ccc(OC)cc1)C(=O)[C@@H]2CC(=O)NCc1cccc(C(F)(F)F)c1	-1	.	.	.	.	.
Cc1cs/c(=N/C(=S)Nc2ccccc2)n1C	13	1	-162	7	1	8
Cc1ccc(CSc2nnc(-c3ccco3)o2)cc1	2	-4	-141	0	9	82*
COc1ccc(-c2noc(CCCC(=O)N3CCN(c4cc(C)ccc4C)CC3)n2)cc1	8	-1	-68	.	0	-9
CCCN(C(=O)CSc1cc(-c2ccccc2)c2ccc(OC)cc2n1)C1CCS(=O)(=O)C1 (stereo not given)	-2	0	-24	-1	1	-1
c1csc(CSc2nc3ccccc3s2)c1	-2	0	-105	-2	-1	78*
Brc1cccc(OCCSc2ncccn2)c1	-1	1	-23	0	-3	50*
C=CCN1C(=O)c2n[nH]c(C(C)C)c2C1c1ccc2c(c1)OCO2 (stereo not given)	1	0	.	.	.	.
COc1cccc(CNC(=O)C2CCCN(c3ncccn3)C2)c1OC (stereo not given)	0	.	.	.	.	.
Cc1[nH]c2ccccc2c1N=Nc1ccc(F)cc1	-5	0	-21	-2	-2	87*
SMILES	Rev-erbA mod	PG9 binder	NR2E3 ag-1	NR2E3 ag-2	MT1-MMP act inh	SKN-1 block
Cc1[nH]c2ccccc2c1C(=O)c1cc(Cc2ccccc2)sc1N	-1	1	.	.	-3	13
O=[N+]([O-])c1ccc(NN=Cc2cccc([N+](=O)[O-])c2)cc1	-14	2	-47	.	-6	38*
O=C(c1cccs1)c1ccc(-c2cccs2)s1	6	0	-120	-2	-1	62*
COc1ccc(Cl)cc1C(=O)Nc1ccccc1N1CCCCC1	7	1	-7	-5	-5	35*
Cc1cccc(C#Cc2ccccc2)n1	-8	-1	-49	5	0	46*
Cn1/c(=N/N=C/c2ccccn2)sc2ccccc21	-2	-1	-129	.	3	42*
Cc1ccc2nc(-c3ccc(N)cc3)sc2c1	8	0	-130	2	-3	42*
Cc1ccc(/C(N)=N/OC(=O)c2ccco2)cc1	3	0	-132	-3	0	85*
CN(Cc1ccccc1F)C(=O)Cn1c(-c2cncs2)nc2ccccc21	-5	.	.	.	.	.
N#C/C(=C\c1ccco1)c1nc2ccccc2s1	-1	-3	-149	1	-4	88*
Cc1c(C(=O)N(C)c2ccc(Cl)cc2)cnn1-c1ccccc1	2	0	-45	2	1	38*
N/C(=N\OC(=O)c1ccco1)c1ccc(Br)cc1	-2	0	-145	2	2	50*
O=C(NC(=S)NCc1ccccc1)c1ccccc1F	-5	-1	6	-5	5	-8
CCCCCCC(=O)NC1CCCCN(Cc2ccccc2C)C1=O (stereo not given)	3	.	.	.	.	.
C[C@H](CCC(=O)O)[C@H]1CCC2C3C(=O)CC4CC(=O)CC[C@]4(C)C3CC(=O)[C@@]21C (stereo not given in full)	6	.	.	.	.	.
COc1ccc(S(=O)(=O)Nc2ccc3cn[nH]c3c2)cc1C	-1	-1	-12	3	-1	-14
CCN1CCN(c2cc(C)c3cc(NC(=S)N4CCCCC4)ccc3n2)CC1	-5	-1	6	4	2	38*
COC(=O)c1oc2ccccc2c1-n1cccc1	4	1	0	1	-4	-14
COc1cc2ccccc2cc1C(=O)Nc1cc(C)ccn1	-4	-1	-101	4	-2	15
CSc1nsc(SCc2ccc(F)cc2)n1	0	-1	-17	-2	0	60*
O=C(c1ccc(Br)cc1)c1cc([N+](=O)[O-])ccc1N1CCOCC1	0	-1	-8	2	1	65*
Cc1ccccc1-n1c(SCC(=O)O)nc2sc3c(c2c1=O)CCCC3	-4	-1	-4	1	3	36*
COC(=O)c1c(NC(=S)NN2CCN(C)CC2)sc2c1CCC(C)C2 (stereo not given)	-2	2	26	0	-9	35*
COC(=O)c1oc2ccc(Cl)cc2c1-n1cccc1	-3	-2	-22	0	2	37*
COc1c(O)cc2c(c1O)[C@H]1O[C@H](CO)[C@@H](O)[C@H](O)[C@@H]1OC2=O	-4	.	.	.	.	.
COC(=O)CCN1CCSCCS1(=O)=O	2	-2	.	.	.	.
COc1ccccc1CN1C[C@@H]2C[C@@H](c3ccc(C)cc3)N3CCC[C@@]23C1=O	4	-1	-9	4	0	15
CCc1nc2c(OCc3ccc(F)cc3)cccn2c1N(C)C(=O)COc1ccccc1	-4	-1	29	.	.	-6

Source: PubChem (several laboratories)
